# Measurements: ChEMBL document CHEMBL1122730, “Synthesis and pharmacological evaluation of indanpropionic acids as uterine relaxants” (1984)
# Experiments:
# Mus musculus [1] = species: Mus musculus; assay: Compounds were evaluated for the percent recovery of the contraction induced by KCL in the isolated mouse uterus at a concentration 10 E -4 M; type: functional
# In short: (§1)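 KCl (54 mM) served as agonist in the uterine strip. After the 5-min KCl response with the test agent present, the tissue was washed 20 min and challenged again with KCl for 5 min. The recovery response was expressed as integrated force, as a % of the mean of two initial control KCl responses.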
# Mus musculus [2] = species: Mus musculus; assay: Compounds were evaluated for the percent recovery of the contraction induced by KCL in the isolated mouse uterus at a concentration 10 E -5M; type: functional; in short: as §1
# Mus musculus [3] = species: Mus musculus; assay: Compounds were evaluated for the percent recovery of the contraction induced by PGF2-alpha in the isolated mouse uterus at a concentration 10 E -4 M; type: functional, tissue-based
# In short: (§2)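 Recovery after PGF2α challenge: following a 5-min PGF2α (10^-7 M) response with the test agent present, the tissue was washed 20 min with physiological medium, then re-exposed to 10^-7 M PGF2α for 5 min. The integrated contractile force was expressed as a % of the mean of two initial control PGF2α responses.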
# Mus musculus [4] = species: Mus musculus; assay: Compounds were evaluated for the percent recovery of the contraction induced by PGF2-alpha in the isolated mouse uterus at a concentration 10 E -5 M; type: functional; in short: as §2
# Mus musculus [5] = species: Mus musculus; assay: Inhibitory effect against contraction induced by PGF2-alpha in the isolated mouse uterus at a concentration of 10 E -4 M; type: functional
# In short: (§3)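 Uterine strips were equilibrated 30 min, then given two 5-min control responses to PGF2α (10^-7 M), each followed by a 20-min washout. The test agent was in the bath 5 min before 10^-7 M PGF2α was added. The integrated contractile force over 5 min was taken as a % of the mean of the two controls. Agents were dissolved in 0.25 N NaOH and diluted with water to pH 7.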
# Mus musculus [6] = species: Mus musculus; assay: Inhibitory effect against contraction induced by PGF2-alpha in the isolated mouse uterus at a concentration of 10 E -5 M; type: functional; in short: as §3
# Mus musculus [7] = species: Mus musculus; assay: Inhibitory effect against contraction induced by KCL in the isolated mouse uterus at a concentration of 10 E -4 M; type: functional
# In short: (§4)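 KCl (54 mM) replaced PGF2α as the stimulus. After 30-min equilibration, two 5-min control KCl responses were taken, each with a 20-min washout. The test agent was then preincubated 5 min before KCl was added. The integrated force over 5 min was expressed as a % of the mean of the two controls. Compounds were in NaOH, neutralised to pH 7.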
# Mus musculus [8] = species: Mus musculus; assay: Inhibitory effect against contraction induced by KCL in the isolated mouse uterus at a concentration of 10 E -5 M; type: functional; in short: as §4
# Mus musculus [9] = species: Mus musculus; assay: Compounds were evaluated for the percent recovery of the contraction induced by KCL in the isolated mouse uterus at a concentration 10 E -6M; type: functional; in short: as §1
# Mus musculus [10] = species: Mus musculus; assay: Compounds were evaluated for the percent recovery of the contraction induced by PGF2-alpha in the isolated mouse uterus at a concentration 10 E -6 M; type: functional; in short: as §2
# Mus musculus [11] = species: Mus musculus; assay: Compounds were evaluated for the percent recovery of the contraction induced by PGF2-alpha in the isolated mouse uterus at a concentration 3X 10 E -5 M; type: functional; in short: as §2
# Mus musculus [12] = species: Mus musculus; assay: (§5) Inhibitory effect for the contraction induced by BaCl2 in [Ca2+] containing buffer in the isolated mouse uterus at a concentration 10 E -4 M.; type: functional
# In short: (§6)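 BaCl2 (2.2 × 10^-4 M) stimulated the uterine strip, in Ca2+-containing or Ca2+-free buffer. Two 5-min control responses were taken, each with a 20-min washout. The test agent was added 5 min before BaCl2. The integrated contractile force was expressed as a % of the mean control response.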
# Mus musculus [13] = species: Mus musculus; assay: (§7) Inhibitory effect for the contraction induced by BaCl2 in [Ca2+] free buffer in the isolated mouse uterus at a concentration 10 E -4 M.; type: functional; in short: as §6
# Mus musculus [14] = species: Mus musculus; assay: Inhibitory effect against contraction induced by KCL in the isolated mouse uterus at a concentration of 10 E -6 M; type: functional; in short: as §4
# Mus musculus [15] = species: Mus musculus; assay: Inhibitory effect against contraction induced by PGF2-alpha in the isolated mouse uterus at a concentration of 10 E -6 M; type: functional; in short: as §3
# Mus musculus [16] = species: Mus musculus; assay: Inhibitory effect against contraction induced by PGF2-alpha in the isolated mouse uterus at a concentration of 3X10 E -5 M; type: functional; in short: as §3
# Mus musculus [17] = species: Mus musculus; assay: as §5; type: functional; in short: as §6; remark: listed apart in the source
# Mus musculus [18] = species: Mus musculus; assay: as §7; type: functional; in short: as §6; remark: listed apart in the source
# Mus musculus [19] = species: Mus musculus; assay: Inhibitory effect against contraction induced by PGF2-alpha in the isolated mouse uterus at a concentration of 10 E -4M; type: functional; in short: as §3
smiles,measurement,setting,value
O=C(O)CCC1(CCC(=O)O)Cc2cc(OCc3ccccc3)ccc2C1=O,Recovery,Mus musculus [1],105%
same,Recovery,Mus musculus [2],106%
same,Recovery,Mus musculus [3],91.1%
same,Recovery,Mus musculus [4],79.9%
same,inhibition at 100 µM,Mus musculus [5],6.5%
same,inhibition at 10 µM,Mus musculus [6],10.5%
same,inhibition at 100 µM,Mus musculus [7],1.9%
same,inhibition at 10 µM,Mus musculus [8],8.3%
CCCCC1(CCC(=O)O)Cc2cc(OCc3ccccc3)ccc2C1O (stereo not drawn),Recovery,Mus musculus [3],104%
same,Recovery,Mus musculus [4],91.7%
same,inhibition at 100 µM,Mus musculus [5],20.4%
same,inhibition at 10 µM,Mus musculus [6],0.5%
CCC[C@@]1(CCC(=O)O)Cc2cc(OCc3ccccc3)c(OCc3ccccc3)cc2[C@H]1O,Recovery,Mus musculus [1],85.8%
same,Recovery,Mus musculus [2],84.2%
same,Recovery,Mus musculus [9],86.1%
same,Recovery,Mus musculus [3],82.8%
same,Recovery,Mus musculus [4],81.8%
same,Recovery,Mus musculus [10],88.7%
same,Recovery,Mus musculus [11],79.7%
same,Recovery,Mus musculus [12],105%
same,Recovery,Mus musculus [13],39.4%
same,inhibition at 1 µM,Mus musculus [14],1.2%
same,inhibition at 100 µM,Mus musculus [5],67.1%
same,inhibition at 10 µM,Mus musculus [6],17.2%
same,inhibition at 1 µM,Mus musculus [15],0%
same,inhibition at 30 µM,Mus musculus [16],36.4%
same,inhibition at 100 µM,Mus musculus [17],48.1%
same,inhibition at 100 µM,Mus musculus [7],53.2%
same,inhibition at 10 µM,Mus musculus [8],9.4%
same,inhibition at 100 µM,Mus musculus [18],88.2%
CCC1(CCC(=O)O)Cc2cc(OCc3ccccc3)ccc2C1=O (stereo not drawn),Recovery,Mus musculus [3],70.4%
same,Recovery,Mus musculus [4],69.3%
same,inhibition at 100 µM,Mus musculus [19],44.4%
same,inhibition at 10 µM,Mus musculus [6],27.3%
CCCC1(CCC(=O)O)Cc2cc(OCc3ccccc3)ccc2C1=O (stereo not drawn),Recovery,Mus musculus [3],85.3%
same,Recovery,Mus musculus [4],85.5%
same,inhibition at 100 µM,Mus musculus [5],42%
same,inhibition at 10 µM,Mus musculus [6],6.4%
